Results on 22 compounds are retold here after PubChem BioAssay AID623894 (Johns Hopkins Ion Channel Center, 2012).

In the assay the target is Potassium channel subfamily K member 3 (Rattus norvegicus) (UniProt O54912). As to the kind of experiment: rat KCNK3 off-target channel block – cell-based, FluxOR thallium flux, CRC set 3, selectivity assay for KCNK9 inhibitor project, SAR follow-up (AID 623894). Particulars: KCNK3-expressing cell line, FluxOR thallium flux fluorescence; for flux ratio, lower = inhibition: at 30 µM (top of the series). The method, boiled down:
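Test system: Tetracycline-induced KCNK3 CHO cells | Measured by: FluxOR thallium-sensitive dye kinetic fluorescence | Replication: Duplicates or more | Timing: 90 min dye, 20 min compound, room temperature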

pIC50: −log10 of the molar value. Several values for one entry are separate records, joined by “and”; a condition that tells them apart may be missing. Identical values can stand only once. Activity calls are given as the source filed them.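 The calls were made as follows: active = peak inhibition above 30% of the KCNK3 potassium channel at some dose, plus a fitted dose response curve; inactive = no inhibition at any dose, or no fitted curve.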

Potassium channel subfamily K member 3 (Rattus norvegicus), sequence (O54912 whole entry, looked up): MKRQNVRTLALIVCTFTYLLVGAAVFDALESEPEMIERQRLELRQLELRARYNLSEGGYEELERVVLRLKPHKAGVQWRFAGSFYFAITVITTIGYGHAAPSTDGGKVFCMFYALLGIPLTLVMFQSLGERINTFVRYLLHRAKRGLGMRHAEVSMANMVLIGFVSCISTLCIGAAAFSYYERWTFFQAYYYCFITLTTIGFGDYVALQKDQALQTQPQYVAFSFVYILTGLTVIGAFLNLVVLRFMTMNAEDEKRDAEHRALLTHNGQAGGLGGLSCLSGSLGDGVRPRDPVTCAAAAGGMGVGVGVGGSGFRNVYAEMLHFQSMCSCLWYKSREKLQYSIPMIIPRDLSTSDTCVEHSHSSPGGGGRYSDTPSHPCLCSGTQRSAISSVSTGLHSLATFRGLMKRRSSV

Regarding `CC(C1CC2CCC1C2)n1c(SCCc2cccc(O)c2)nnc1-c1ccco1` (configuration not stated), the pIC50 is 5.78.
As to `C[C@H](C1CCCCC1)n1c(-c2ccsc2)n[nH]c1=S`, the pIC50 is 5.22.
The same measure, in the same setting: the same measure for `C[C@H]([C@@H]1CC2CC[C@H]1C2)n1c(-c2ccccc2F)n[nH]c1=S`: 6.92.
Still for that read-out and setting: the same measure for `COc1cccc(CCSc2nnc(-c3ccco3)n2C(C)C2CC3CCC2C3)c1` (configuration not stated): 6.05; for `C[C@H](C1CCCCC1)n1c(-c2ccccc2F)n[nH]c1=S`: 5.23; for `COc1ccc(CC(=O)NCc2ccccc2-c2ccccc2C(=O)NCc2ccc(F)cc2F)cc1`: 6.70.
Same read-out and setting: as for `COc1cccc(-c2n[nH]c(=S)n2[C@H](C)C2CCCCC2)c1`, the figure is 4.91; as for `COc1cccc(-c2n[nH]c(=S)n2[C@H](C)[C@@H]2CC3CC[C@H]2C3)c1`, 5.96.
On to `COc1ccc(CSc2nnc(-c3ccco3)n2C(C)C2CC3CCC2C3)cc1OC` (configuration not stated), for which the pIC50 was 5.66.
Same read-out and setting: the same measure for `CC(C1C[C@H]2CCC1C2)n1c(-c2ccsc2)n[nH]c1=S` (some centres not stated): 4.97.
`COc1ccc(NC(=O)CSc2nnc(-c3ccco3)n2C(C)C2CC3CCC2C3)cc1OC` (configuration not stated): the pIC50 is 4.52.
Take `CC(C1CC2CCC1C2)n1c(SCC(=O)N2CCN(C)CC2)nnc1-c1ccco1` (configuration not stated): the pIC50 is 4.61.
`CC(C1CC2CCC1C2)n1c(N)nnc1-c1ccco1` (configuration not stated): the “flux ratio, lower = inhibition” value was “inactive”.
Regarding `CC(C1CC2CCC1C2)n1c(SCCc2ccccn2)nnc1-c1ccco1` (configuration not stated), the pIC50 was 5.73.
Still for that read-out and setting: the same measure for `COc1ccc(C(=O)CCSc2nnc(-c3ccco3)n2C(C)C2CC3CCC2C3)cc1OC` (configuration not stated): 6.49.
Turning to `COc1cccc(-c2nnc(SSc3nnc(-c4cccc(OC)c4)n3C(C)C3CC4CCC3C4)n2C(C)C2CC3CCC2C3)c1` (configuration not stated), the pIC50 is 5.76.
In the case of `C[C@@H]([C@@H]1CC2CC[C@H]1C2)n1c(-c2ccco2)n[nH]c1=S`, the pIC50 is 6.09 and 5.18.
Same read-out and setting: the same measure for `CC([C@@H]1CC2CC[C@H]1C2)n1c(-c2ccsc2)n[nH]c1=S` (some centres not stated): 5.93.
For `CC(C1CCN(C)CC1)n1c(-c2ccco2)n[nH]c1=S` (configuration not stated), the “flux ratio, lower = inhibition” value is “inactive”.
Regarding `CC(C1CC2CCC1C2)n1c(SCCN2CCOCC2)nnc1-c1ccco1` (configuration not stated), the “flux ratio, lower = inhibition” value was “inactive”.
In the case of `C[C@H]([C@@H]1CC2CC[C@H]1C2)n1c(-c2ccco2)n[nH]c1=S`, the pIC50 was 6.80.
Regarding `CC(C1CC2CCC1C2)n1c(-c2ccco2)nn(CCc2ccncc2)c1=S` (configuration not stated), the pIC50 was 5.33.

What is called pIC50 is the negative decadic logarithm of the IC50, by convention in mol/L.
